{"source": "paper PMC12217772", "about": "(Nature Communications, 2025)", "key": {"[1]": {"target": "CP-AMPARs (Rattus norvegicus, UniProt P19491)", "experiment": "Whole-cell recordings, other NMDAR channel blockers on CP-AMPARs", "format": "cell-based", "details": "for Inhibitory effect on CP-AMPARs at hundreds of micromolar concentrations: hundreds of micromolar (10 and 100 µM shown in Fig. S1), 10 mM glutamate"}, "[2]": {"target": "GluA1/γ2 (Homo sapiens, UniProt P42261)", "sequence (P42261 19-906, species assumed)": "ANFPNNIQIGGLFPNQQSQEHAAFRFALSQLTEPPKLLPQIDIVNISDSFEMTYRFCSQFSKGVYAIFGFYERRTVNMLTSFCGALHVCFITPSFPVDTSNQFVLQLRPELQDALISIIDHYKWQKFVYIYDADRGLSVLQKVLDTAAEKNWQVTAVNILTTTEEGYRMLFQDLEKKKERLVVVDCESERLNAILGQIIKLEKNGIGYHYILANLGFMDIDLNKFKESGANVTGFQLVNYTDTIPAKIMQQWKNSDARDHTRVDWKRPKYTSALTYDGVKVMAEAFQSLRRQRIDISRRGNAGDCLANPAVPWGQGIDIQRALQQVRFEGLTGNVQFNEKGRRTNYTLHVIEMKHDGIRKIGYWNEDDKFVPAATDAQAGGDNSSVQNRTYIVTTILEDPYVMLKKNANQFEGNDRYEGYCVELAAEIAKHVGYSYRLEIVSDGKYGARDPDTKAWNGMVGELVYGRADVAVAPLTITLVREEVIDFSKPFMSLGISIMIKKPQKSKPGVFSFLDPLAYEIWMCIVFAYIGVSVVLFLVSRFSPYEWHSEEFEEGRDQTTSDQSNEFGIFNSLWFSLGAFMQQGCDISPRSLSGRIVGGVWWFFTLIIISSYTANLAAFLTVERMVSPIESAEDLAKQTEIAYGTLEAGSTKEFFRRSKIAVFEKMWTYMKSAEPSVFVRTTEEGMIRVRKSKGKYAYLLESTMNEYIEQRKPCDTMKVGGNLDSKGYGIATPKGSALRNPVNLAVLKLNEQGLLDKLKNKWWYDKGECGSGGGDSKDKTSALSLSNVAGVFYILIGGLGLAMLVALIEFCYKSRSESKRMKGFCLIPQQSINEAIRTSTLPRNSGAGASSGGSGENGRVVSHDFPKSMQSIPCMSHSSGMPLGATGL", "sequence (Q9Y698 whole entry partner, species assumed)": "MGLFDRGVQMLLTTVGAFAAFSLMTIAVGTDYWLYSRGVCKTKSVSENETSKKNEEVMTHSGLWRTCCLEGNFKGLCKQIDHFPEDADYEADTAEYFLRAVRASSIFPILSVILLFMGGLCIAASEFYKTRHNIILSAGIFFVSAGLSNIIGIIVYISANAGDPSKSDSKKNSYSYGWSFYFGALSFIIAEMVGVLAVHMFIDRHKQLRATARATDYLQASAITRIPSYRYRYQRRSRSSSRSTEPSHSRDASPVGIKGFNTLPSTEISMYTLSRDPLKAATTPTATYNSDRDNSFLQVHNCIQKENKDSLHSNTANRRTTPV", "experiment": "Whole-cell patch-clamp, glutamate-induced currents, GluA1/γ2", "format": "cell-based", "summary_of_the_method": "(§1)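 HEK-293T cells at 40–50% confluency were lipofectamine-transfected with GluA1, or GluA1 plus GluA2(R), co-transfected with γ2 or γ8 and GFP. Cells were replated after 4–6 h in NBQX-containing medium and recorded 24–48 h post-transfection. […] IC50 came from a Hill fit of steady-state current inhibition versus concentration; ≥3 recordings over ≥3 days.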"}, "[3]": {"target": "GluA1-GluA2(R)/γ2 (UniProt P19491+P42261, Q607R)", "experiment": "Whole-cell patch-clamp, co-expression of GluA1 and GluA2", "format": "cell-based", "summary_of_the_method": "as §1"}, "[4]": {"target": "GluA1/γ8 (Homo sapiens, UniProt P42261)", "sequence (P42261 19-906, species assumed)": "as the sequence (P42261 19-906, species assumed) above", "sequence (Q8WXS5 whole entry partner, species assumed)": "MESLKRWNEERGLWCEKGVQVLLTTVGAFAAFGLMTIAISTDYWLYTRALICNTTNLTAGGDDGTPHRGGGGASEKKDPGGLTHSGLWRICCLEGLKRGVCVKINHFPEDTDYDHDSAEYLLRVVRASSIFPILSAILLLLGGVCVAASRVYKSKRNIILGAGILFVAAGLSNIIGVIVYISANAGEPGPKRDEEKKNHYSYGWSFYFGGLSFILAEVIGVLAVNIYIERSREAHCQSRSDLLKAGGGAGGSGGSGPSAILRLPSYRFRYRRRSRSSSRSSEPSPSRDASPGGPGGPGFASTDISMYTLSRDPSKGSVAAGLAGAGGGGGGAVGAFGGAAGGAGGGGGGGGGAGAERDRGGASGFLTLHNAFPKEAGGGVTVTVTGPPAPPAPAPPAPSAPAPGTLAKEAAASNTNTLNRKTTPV", "experiment": "Whole-cell patch-clamp, glutamate-induced currents, GluA1/γ8", "format": "cell-based", "summary_of_the_method": "as §1"}, "[5]": {"target": "GluA2(R)/γ2 (Rattus norvegicus, UniProt P19491, Q607R)", "experiment": "Whole-cell patch-clamp, glutamate-induced currents, CI-AMPAR GluA2", "format": "cell-based", "details": "10 mM glutamate"}, "[6]": {"target": "GluA2(Q) in the presence of CTZ (Rattus norvegicus, UniProt P19491)", "experiment": "Whole-cell patch-clamp, GluA2", "format": "cell-based", "details": "500 µM memantine, 100 μM CTZ, 10 mM glutamate"}, "[7]": {"target": "GluA2(Q)/γ2 (UniProt P19491+Q9Y698, E306D/I257V/N307S/S313A)", "experiment": "Whole-cell patch-clamp, glutamate-induced currents, GluA2", "format": "cell-based, rat", "details": "10 mM glutamate", "summary_of_the_method": "(§2)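 HEK-293T cells were transfected with GluA2(Q), GluA2(Q)/γ2 or GluA2(Q)/γ8 plus GFP, replated in NBQX medium, and recorded 24–48 h later. Whole-cell clamp at −60 mV, room temperature; CsF/CsCl/EGTA internal and NaCl/KCl/CaCl2/HEPES external, both pH 7.4. […] IC50 came from a Hill fit of steady-state inhibition; ≥3 recordings from ≥3 days.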"}, "[8]": {"target": "GluA2(Q) (Rattus norvegicus, UniProt P19491)", "experiment": "Whole-cell patch-clamp, glutamate-induced currents, GluA2", "format": "cell-based", "details": "500 µM memantine, 10 mM glutamate, no auxiliary subunit, no CTZ", "summary_of_the_method": "as §2"}, "[9]": {"target": "GluA2(Q)/γ8 (UniProt P19491+Q8WXS5)", "experiment": "Whole-cell patch-clamp, glutamate-induced currents, GluA2", "format": "cell-based, rat", "details": "500 µM memantine, 10 mM glutamate", "summary_of_the_method": "as §2"}, "[10]": {"target": "GluA2(Q) subunit of GluA2-γ2EM (rat) (UniProt P19491)", "experiment": "cryo-EM structure"}}, "note": "Where “and” joins values, the source holds several entries; their conditions need not be identical. Identical values can stand only once."}
{"compound": "C[C@]12N[C@H](Cc3ccccc31)c1ccccc12", "note": "[MK801]", "values": [{"measurement": "Inhibition of CP-AMPARs in the concentration range where they inhibit NMDARs", "setting": "[1]", "result": "do not show significant inhibition"}, {"measurement": "Inhibitory effect on CP-AMPARs at hundreds of micromolar concentrations", "setting": "[1]", "result": "minimal inhibitory effect"}]}
{"compound": "CNC1(c2ccccc2Cl)CCCCC1=O", "note": "(stereo not drawn) [ketamine]", "values": [{"measurement": "Inhibition of CP-AMPARs in the concentration range where they inhibit NMDARs", "setting": "[1]", "result": "do not show significant inhibition"}, {"measurement": "Inhibitory effect on CP-AMPARs at hundreds of micromolar concentrations", "setting": "[1]", "result": "minimal inhibitory effect"}]}
{"compound": "CC12CC3CC(C)(C1)CC(N)(C3)C2", "note": "[memantine, Memantine]", "values": [{"measurement": "IC50", "setting": "[2]", "result": "15 ± 2", "unit": "µM"}, {"measurement": "IC50", "setting": "[3]", "result": "697 ± 149", "unit": "µM"}, {"measurement": "IC50", "setting": "[4]", "result": "10 ± 2", "unit": "µM"}, {"measurement": "Inhibitory effect on GluA2(R)/γ2 at 500 µM", "setting": "[5]; 500 µM memantine", "result": "only a minor inhibitory effect"}, {"measurement": "Inhibition of GluA2(R)/γ2 currents at saturating concentrations", "setting": "[5]; saturating concentrations of memantine", "result": "only partial inhibition"}, {"measurement": "Effect on steady-state currents of GluA2(Q) with CTZ", "setting": "[6]", "result": "showed inhibition of the steady-state currents"}, {"measurement": "Effect on peak and steady-state currents of GluA2(Q)/γ2", "setting": "[7]; 500 µM memantine", "result": "inhibited"}, {"measurement": "IC50", "setting": "[7]; IC50 for memantine inhibition of GluA2(Q)/γ2, HEK-293 cells, steady-state current, −60 mV", "result": "49.3 µM and 49 µM"}, {"measurement": "Inhibition of whole-cell currents of GluA2(Q) in isolation", "setting": "[8]", "result": "did not show any significant inhibition"}, {"measurement": "Effect on peak and steady-state currents of GluA2(Q)/γ8", "setting": "[9]", "result": "inhibited"}]}
{"compound": "GluA2(Q) subunit of GluA2-γ2EM (from UniProt P19491-2 22-883) (receptor)", "values": [{"measurement": "stoichiometry N", "setting": "[10]", "result": 4}]}
